A selection: hits, their analogues and other compounds. The true share with any hit is near 1.8%.
CHRM5 antagonist – human M5 muscarinic receptor antagonists, primary screen, CHO cells, Fluo-8 calcium fluorescence; AID 624040, 2012; CHO-hM5 cells, ACh EC80; inhibition, % at 3 µM; hit rate 0.59% among 360,000;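 active means inhibition above a per-plate cutoff, the mean of that plate's test compounds plus 3 SD, cut at about 27% in these data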
M5 PAM – human M5 muscarinic receptor positive allosteric modulators, primary screen, CHO-K1 cells, Fluo-8 calcium fluorescence. activation, % at 3 µM. Muscarinic acetylcholine receptor M5 (Homo sapiens), P08912. CHO-K1 hM5, ACh EC20 PAM; 0% = ACh EC20, 100% = ACh EC100. hit rate 0.3% among 360,000;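 active means activation above the run cutoff, the mean activation of all test compounds plus 3 SD, cut at about 18% in these data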
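Assay system – human M5 receptor in CHO-K1 cells · Read-out – % activation, ACh-normalized · Technique – Fluo-8 calcium fluorescence · Dosing – single-point, 3 µM nominal · Incubation – Fluo-8 loading 80 min at 37 °C plus 30 min room temperature · Repeats – singlicate, one well per test compound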
CHRM4 PAM – human M4 muscarinic receptor positive allosteric modulators, primary screen, CHO-K1 cells, Fluo-8 calcium fluorescence; Muscarinic acetylcholine receptor M4 (Homo sapiens), P08173; CHO-K1 hM4/Gqi5, ACh EC20; 0% = ACh EC20, 100% = maximal ACh; activation, % at 3 µM; hit rate 0.4% among 360,000; AID 624126, 2012;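 active means activation above its plate's cutoff, the mean activation of sample wells plus 3 SD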
Target sequence (P08173 whole entry, looked up): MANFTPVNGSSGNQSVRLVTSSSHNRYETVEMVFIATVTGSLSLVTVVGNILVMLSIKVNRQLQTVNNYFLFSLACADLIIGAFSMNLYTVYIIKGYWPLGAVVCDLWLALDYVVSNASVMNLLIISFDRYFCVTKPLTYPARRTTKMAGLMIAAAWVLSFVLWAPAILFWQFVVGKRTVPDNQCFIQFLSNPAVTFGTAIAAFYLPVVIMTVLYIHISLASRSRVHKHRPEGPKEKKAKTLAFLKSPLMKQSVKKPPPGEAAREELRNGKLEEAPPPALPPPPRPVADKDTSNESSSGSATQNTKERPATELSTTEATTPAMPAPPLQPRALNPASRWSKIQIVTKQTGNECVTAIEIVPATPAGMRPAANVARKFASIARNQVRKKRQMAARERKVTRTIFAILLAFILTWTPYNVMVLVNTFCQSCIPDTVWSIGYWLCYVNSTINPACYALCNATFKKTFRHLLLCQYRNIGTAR
M4 ag – human M4 muscarinic receptor agonists, primary screen, CHO-K1 cells, Fluo-8 calcium fluorescence. Muscarinic acetylcholine receptor M4 (Homo sapiens), P08173. activation, % at 3 µM. hit rate 0.14% among 360,000. CHO-K1 hM4/Gqi5; vehicle 0%, full acetylcholine response 100%;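 active means activation above the run mean over all test wells plus 3 SD, cut at about 32% in these data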;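 further: peak over basal fluorescence ratio per well then scaled between controls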
M5 ag – human M5 muscarinic receptor agonists, primary screen, CHO-K1 cells, Fluo-8 calcium fluorescence | hit rate 0.19% among 360,000 | AID 624037, 2012 | CHO-K1 hM5 cells; 0% DMSO wells, 100% maximal acetylcholine response | activation, % at 3 µM;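 active means activation above the run's mean over test compounds plus 3 SD, cut at about 23% in these data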;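 further: signal is peak over basal fluorescence ratio across the kinetic read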
CHRM4 antagonist – human M4 muscarinic receptor antagonists, primary screen, CHO cells, Fluo-8 calcium fluorescence. CHO-hM4 cells, ACh EC80. inhibition, % at 3 µM. hit rate 0.73% among 360,000. Muscarinic acetylcholine receptor M4 (Homo sapiens), P08173;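 active means inhibition above its plate's cutoff, the mean inhibition of sample wells plus 3 SD, cut at about 27% in these data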
Of the large screens only hits and unclear results are named; the others gave an inactive call.

COc1ccc(-c2oc3c(c2C(=O)OCCCO)C(OCCO)CCC3)cc1 (configuration not stated)	none
CCN1CCN(c2ccc(S(=O)(=O)N3CCCCC3)cc2NC(=O)Cc2ccc(Cl)c(Cl)c2)CC1	M4 ag 53.9, M5 ag 28.1
CN(C)CCCN(C(=O)c1ccc(C(=O)c2ccccc2)cc1)c1nc2cc3c(cc2s1)OCCO3	CHRM5 antagonist 28
COC(=O)c1cc(NC(=O)Cn2c(=O)cnc3ccccc32)cc(C(=O)OC)c1	M5 PAM 20
NC(=O)OCC(O)COc1ccc(Cl)cc1 (configuration not stated)	none
Fc1ccccc1CNC(=S)Nc1cccc(C(F)(F)F)c1	CHRM5 antagonist 27
COc1ccc(CN2CCN(Cc3cccc(Oc4ccccc4)c3)CC2)c(OC)c1OC	CHRM5 antagonist 35.2
O=C(NCc1ccc2c(c1)OCO2)Nc1ccc([N+](=O)[O-])cc1	CHRM5 antagonist 37.7
CC[C@]1(C(=O)OC)[C@H]2C(=O)N(Cc3ccccc3)C(=O)[C@H]2[C@H]2CN=C(SC)N21	none
C=CC[C@@H](CC(=O)N[C@@H](CO)Cc1ccccc1)C(=O)N[C@H](C)COC(=O)[C@@H](CC=C)Cc1ccc(F)cc1	CHRM4 PAM 26.0
CC(=O)c1ccc(N(CC(=O)Nc2cc(C)on2)S(=O)(=O)c2ccc(C)cc2)cc1	none
COC(=O)COc1ccc(NC(=O)c2ccco2)cc1	none
Cc1ccn2cc(CNS(=O)(=O)c3ccc4ccccc4c3)nc2c1	CHRM4 antagonist 99
O=C(Cc1ccc(S(=O)(=O)N2CCOCC2)s1)OCc1ccc(Cl)cc1	none
COc1ccccc1-n1c(-c2ccccc2)c[n+]2c1CCc1ccccc1-2	CHRM5 antagonist 31.0, CHRM4 antagonist 33.8
CCOC(=O)C1(CCCc2ccccc2)CCN(C(=O)CSC)CC1	none
COc1ccc(C(C(=O)NC2CCCC2)N(C(=O)c2snc(C(N)=O)c2N)c2cccc(O)c2)cc1 (configuration not stated)	CHRM5 antagonist 27
COC(=O)c1ccc2c(c1)C(C)(C)C(/C=C/c1ccc(OC)c(OC)c1OC)=[N+]2C	CHRM4 antagonist 32.1
CCn1c(SCC(=O)N/N=C/c2c[nH]c3ccccc23)nnc1-c1ccc(C(C)(C)C)cc1	none
Cc1ccc(S(=O)(=O)N2CCOCC2)cc1C(=O)N1C(=O)c2cccc(N)c2C1=O	CHRM4 PAM 27
CC(C)(c1ccc(O)c([N+](=O)[O-])c1)c1ccc(O)c([N+](=O)[O-])c1	none
CCOC(=O)C(C(=O)Nc1ccc(C)cc1)C1CCCCC1 (configuration not stated)	CHRM4 PAM 45
O=S(=O)(O)c1cc(O)ccc1O	M5 ag 36.2
CC(C)(C)CNC(=O)c1cccc2c1C(=O)c1ccc(N3CCCC3)cc1S2(=O)=O	M4 ag 39.1
CCCCOc1ccc(C(=O)O)cc1	none
CC1CCCC(C)N1C(=O)CN1C(=O)C(C)(C)Oc2ccc(C(=O)NC3CCCCC3)cc21 (configuration not stated)	none
CCN(CC)CCN(Cc1cc2cccc(C)c2[nH]c1=O)C(=S)Nc1ccccc1	CHRM5 antagonist 58, M5 ag 63
CCCCN(C(=O)CCC(=O)Nc1cc(C)on1)C(C(=O)NC1CCCC1)c1ccc(F)cc1 (configuration not stated)	M5 PAM 19.6
CNc1ccc(C2(O)C(=O)c3ccccc3C2=O)cc1	none
Cc1cc(C)n(CCNC(=O)[C@H]2O[C@@H](n3ccc(=O)[nH]c3=O)[C@H](O)[C@@H]2O)n1	none
Cc1ccc(C(=O)NNC(=S)NC(=O)c2ccc(Cl)cc2)cc1	M4 ag 130.9, M5 ag 97.9, CHRM4 antagonist 33.3
Cn1c(=O)cc(OCCCC(=O)Nc2cccnc2)c2ccccc21	CHRM4 antagonist 37
Cc1csc(SCC(=O)N(C)CC(=O)Nc2ccc(F)cc2)n1	none
CN1C(=O)c2cccc3c(N(C)C)ccc(c23)C1=O	M5 ag 41
Cc1ccc(/C=C/C(=O)c2cc(Br)ccc2OC(=O)c2ccco2)cc1	M5 PAM 21.2
CC1C(=O)N(Cc2cn(CCC3OCCCO3)nn2)CCS(=O)(=O)N1Cc1ccc(-c2cccc(CO)c2)cc1 (configuration not stated)	none
O=C(NN=Cc1ccccc1)C(Oc1ccccc1)c1ccccc1 (configuration not stated)	none
COc1cccc(NC(=O)NNC(=O)C(C)Oc2ccc3ccccc3c2)c1 (configuration not stated)	none
Cc1ccc(C2(C)NC(=O)N(CC(=O)Nc3cc(S(=O)(=O)N(C)C)ccc3C)C2=O)cc1 (configuration not stated)	none
O=C(NC1(C(F)(F)F)NC(=O)N(c2ccc(F)cc2)C1=O)c1cccs1 (configuration not stated)	none
CCOC(=O)C1=C(COC(=O)CNS(=O)(=O)c2ccc(NC(C)=O)cc2)NC(=O)NC1C (configuration not stated)	CHRM4 PAM 22
Cc1sc2ncnc(N3CCC(C(=O)NNC(=O)COc4ccc(Cl)cc4)CC3)c2c1C	none
Cc1ccc(S(=O)(=O)N(C)C)cc1NC(=O)CN1C(=O)NC2(CCCCCC2)C1=O	CHRM5 antagonist 29.1
CCOc1cc(-c2nc3ccccc3s2)ccc1O	CHRM4 antagonist 31
COc1cccc(N2CCN(c3ncnc4c3[nH]c3ccc(F)cc34)CC2C)c1 (configuration not stated)	CHRM5 antagonist 76.9, CHRM4 antagonist 85.3
CCOc1ccc(C(=O)Nc2ccc(N3CCN(C(C)=O)CC3)cc2)cc1[N+](=O)[O-]	none
Cc1c(NC(=O)CSc2ccccc2Cl)c(=O)n(-c2ccccc2)n1C	none
CN(C)c1ccc(/C=N/NC(=S)NCc2ccccc2)cc1	none
OC(c1ccc(Cl)cc1)c1ncc(-c2cccc(F)c2)[nH]1 (configuration not stated)	none
Cc1occc1C(=O)N=Nc1c(O)n(C)c2ccccc12	CHRM4 PAM 29
COCCCN1CCN(C2Cc3ccccc3Sc3ccc(Cl)cc32)CC1 (configuration not stated)	CHRM5 antagonist 30
CC(=O)Nc1ccc(-n2nnnc2SCC(=O)Nc2cccc(NC(=O)c3ccco3)c2)cc1	CHRM4 antagonist 26

High-throughput results (PubChem BioAssay)
